According to ChEMBL document CHEMBL4028818, “Tricyclic 4,4-dimethyl-3,4-dihydrochromeno[3,4-d]imidazole derivatives as microsomal prostaglandin E2 synthase-1 (mPGES-1) inhibitors: SAR and in vivo efficacy in hyperalgesia pain model” (Bioorg Med Chem Lett, 2017):

Tests used:
Type in all cases: cell-based
Prostaglandin E synthase [1] = target: T1, Prostaglandin E synthase (Homo sapiens, UniProt O14684); experiment: Inhibition of mPGES-1 in human A549 cells assessed as decrease in IL1beta induced PGE2 release preincubated for 30 mins followed by IL-1beta addition after 16 to 20 hrs by HTRF method
T1 sequence (O14684 whole entry): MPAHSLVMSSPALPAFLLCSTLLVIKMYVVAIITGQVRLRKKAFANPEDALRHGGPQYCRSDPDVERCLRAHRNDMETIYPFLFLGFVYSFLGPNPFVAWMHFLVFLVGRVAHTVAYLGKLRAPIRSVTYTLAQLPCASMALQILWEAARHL

Prostaglandin E synthase [2] = target: T1, Prostaglandin E synthase; experiment: Inhibition of recombinant human mPGES-1 expressed in CHO cells assessed as reduction in PGE2 formation using PGH2 a substrate preincubated for 10 mins followed by substrate addition measured after 1 min
In short: (§1)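 mPGES-1 enzyme inhibition. % inhibition values are means of two experiments in duplicate. IC50 values were derived from graphs of at least two experiments in duplicate.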

[3] = target: T2, Prostaglandin E synthase (Homo sapiens) (UniProt O14684); experiment: Inhibition of recombinant human mPGES-1 expressed in CHO cells assessed as reduction in PGE2 formation at 1 uM using PGH2 a substrate preincubated for 10 mins followed by substrate addition measured after 1 min relative to control; in short: as §1
T2 sequence (whole entry): T1 sequence (O14684 whole entry)

[4] = target: T2, Prostaglandin E synthase (Homo sapiens); experiment: Inhibition of recombinant human mPGES-1 expressed in CHO cells assessed as reduction in PGE2 formation at 10 uM using PGH2 a substrate preincubated for 10 mins followed by substrate addition measured after 1 min relative to control; in short: as §1

| Compound | IC50 (Prostaglandin E synthase [1]) [nM] | IC50 (Prostaglandin E synthase [2]) [nM] | inhibition [3] [%] | inhibition [4] [%] |
| --- | --- | --- | --- | --- |
| CC1(C)Oc2cc(C#Cc3cc(Cl)ccc3Cl)ccc2-c2[nH]c(-c3c(F)cccc3Cl)nc21 | 1420 | 9.3 | – | – |
| CC1(C)Oc2cc(C#Cc3cccc(Cl)c3Cl)ccc2-c2nc(-c3c(F)cccc3Cl)[nH]c21 | – | 35.5 | – | – |
| CC1(C)Oc2cc(C#Cc3ccccc3OC(F)(F)F)ccc2-c2[nH]c(-c3c(F)cccc3Cl)nc21 | 578 | 19.9 | – | – |
| CC1(C)Oc2cc(C#Cc3cc(C(F)(F)F)ccc3F)ccc2-c2nc(-c3c(F)cccc3Cl)[nH]c21 | 461 | 25 | – | – |
| CC1(C)Oc2cc(-c3ccc(Cl)cc3)ccc2-c2[nH]c(-c3c(F)cccc3Cl)nc21 | – | – | 76 | 94.8 |
| CC1(C)Oc2cc(C#Cc3cc(F)ccc3C(F)(F)F)ccc2-c2nc(-c3c(Cl)cncc3Cl)[nH]c21 | – | 31.5 | – | – |
| CC1(C)Oc2cc(C#Cc3cncnc3)ccc2-c2nc(-c3c(F)cccc3Cl)[nH]c21 | – | 797 | – | – |
| CC1(C)Oc2cc(C(=O)Nc3ccc(C(F)(F)F)cc3)ccc2-c2[nH]c(-c3c(F)cccc3Cl)nc21 | – | 252 | 86.7 | 92.9 |
| CC1(C)Oc2cc(C#Cc3ccccc3C(F)(F)F)ccc2-c2nc(-c3c(Cl)cncc3Cl)[nH]c21 | – | 81.3 | – | – |
| CC1(C)Oc2cc(C#Cc3ccccc3C(F)(F)F)ccc2-c2nc(-c3c(F)cncc3Cl)[nH]c21 | – | 170 | – | – |
| CC1(C)Oc2cc(-c3ccc(C(F)(F)F)cc3)ccc2-c2[nH]c(-c3c(F)cccc3Cl)nc21 | – | 191 | 81.4 | 83.3 |
| CC1(C)Oc2cc(Br)ccc2-c2[nH]c(-c3c(F)cccc3Cl)nc21 | – | – | 40.8 | 94.1 |
| CC1(C)Oc2cc(C#Cc3ccc(C(F)(F)F)cn3)ccc2-c2nc(-c3c(F)cccc3Cl)[nH]c21 | – | 320 | – | – |
| CC1(C)Oc2cc(C#Cc3ccccc3Cl)ccc2-c2nc(-c3c(F)cccc3Cl)[nH]c21 | – | 64.7 | – | – |
| CC1(C)Oc2cc(-c3ccc(OC(F)(F)F)cc3)ccc2-c2[nH]c(-c3c(F)cccc3Cl)nc21 | – | – | 70.1 | 86.9 |
| CC1(C)Oc2nc(C#Cc3c(F)cccc3C(F)(F)F)ccc2-c2nc(-c3c(F)cccc3Cl)[nH]c21 | – | – | 75 | 76 |
| CC1(C)Oc2cc(C#Cc3ccccc3C(F)(F)F)ccc2-c2[nH]c(-c3c(F)cccc3Cl)nc21 | 693 | 15.6 | – | – |
| CC1(C)Oc2cc(C#Cc3ccccc3)ccc2-c2nc(-c3c(F)cccc3Cl)[nH]c21 | – | 83 | – | – |
| CC1(C)Oc2cc(-c3nc4ccccc4[nH]3)ccc2-c2nc(-c3c(F)cccc3Cl)[nH]c21 | – | – | 12.2 | 75.5 |
| CC1(C)Oc2cc(Cl)ccc2-c2[nH]c(-c3c(Br)cccc3Br)nc21 | – | 325 | 74 | 89 |
| CC1(C)Oc2cc(C(=O)Nc3cccc(C(F)(F)F)c3)ccc2-c2[nH]c(-c3c(F)cccc3Cl)nc21 | – | – | 70.4 | 83.6 |
| CC1(C)Oc2nc(C#Cc3ccccc3C(F)(F)F)ccc2-c2nc(-c3c(F)cccc3Cl)[nH]c21 | – | 407 | – | – |
| CC1(C)Oc2cc(C#Cc3cc(C(F)(F)F)ccc3Cl)ccc2-c2nc(-c3c(Cl)cncc3Cl)[nH]c21 | – | 33.1 | – | – |
| CC1(C)Oc2cc(C(=O)Nc3ccc(Cl)c(F)c3)ccc2-c2[nH]c(-c3c(F)cccc3Cl)nc21 | – | 187 | 83.5 | 84.5 |

| Compound | IC50 (Prostaglandin E synthase [1]) [nM] | IC50 (Prostaglandin E synthase [2]) [nM] | inhibition [3] [%] | inhibition [4] [%] |
| --- | --- | --- | --- | --- |
| Cc1csc(NC(=O)c2ccc3c(c2)OC(C)(C)c2nc(-c4c(F)cccc4Cl)[nH]c2-3)n1 | – | – | 52.8 | 67.2 |
| CC1(C)Oc2cc(C#Cc3ccc(F)c(C(F)(F)F)c3)ccc2-c2nc(-c3c(F)cccc3Cl)[nH]c21 | 1250 | 29.6 | – | – |
| CC1(C)Oc2cc(C#Cc3ccncc3F)ccc2-c2nc(-c3c(F)cccc3Cl)[nH]c21 | – | 641 | – | – |
| CC1(C)Oc2cc(I)ccc2-c2[nH]c(-c3c(F)cccc3Cl)nc21 | – | – | 44.3 | 84.2 |
| CC1(C)Oc2cc(C#Cc3ccccc3)ccc2-c2[nH]c(-c3c(C#N)cccc3C#N)nc21 | 984 | 24.8 | – | – |
| CC1(C)Oc2cc(C#Cc3ccc(C(F)(F)F)cc3Cl)ccc2-c2nc(-c3c(F)cccc3Cl)[nH]c21 | – | 28.2 | – | – |
| CC1(C)Oc2cc(C#Cc3ccc(Cl)cc3C(F)(F)F)ccc2-c2nc(-c3c(F)cccc3Cl)[nH]c21 | 2830 | 7.76 | – | – |
| CC1(C)Oc2cc(C#Cc3ccc(C(F)(F)F)cc3)ccc2-c2[nH]c(-c3c(F)cccc3Cl)nc21 | – | 61.8 | – | – |
| CC1(C)Oc2cc(Br)ccc2-c2[nH]c(-c3c(Br)cccc3Br)nc21 | – | 710 | 68.6 | 92 |
| CC1(C)Oc2cc(C#Cc3c(F)cccc3C(F)(F)F)ccc2-c2nc(-c3c(C#N)cccc3C#N)[nH]c21 | 836 | 12.7 | – | – |
| CC1(C)Oc2cc(C#Cc3c(F)cccc3C(F)(F)F)ccc2-c2[nH]c(-c3c(F)cccc3Cl)nc21 | 691 | 12.3 | – | – |
| CC1(C)Oc2cc(C#Cc3cc(C(F)(F)F)ccc3Cl)ccc2-c2nc(-c3c(C#N)cccc3C#N)[nH]c21 | 1200 | 3.89 | – | – |
| CC1(C)Oc2cc(C#Cc3c(Cl)cccc3Cl)ccc2-c2nc(-c3c(F)cccc3Cl)[nH]c21 | – | 11.2 | – | – |
| CC1(C)Oc2cc(C#Cc3ccccc3OC(F)(F)F)ccc2-c2[nH]c(-c3c(C#N)cccc3C#N)nc21 | 267 | 11.8 | – | – |
| CC1(C)Oc2cc(C(=O)NC3CCCCC3)ccc2-c2nc(-c3c(F)cccc3Cl)[nH]c21 | – | – | 56 | 68 |
| CC1(C)Oc2nc(C#Cc3cc(C(F)(F)F)ccc3Cl)ccc2-c2nc(-c3c(F)cccc3Cl)[nH]c21 | – | – | 65 | 63 |
| CC1(C)Oc2cc(C#Cc3ccc(Cl)cc3)ccc2-c2nc(-c3c(F)cccc3Cl)[nH]c21 | – | 38.2 | – | – |
| CC1(C)Oc2cc(C#Cc3ccc(C(F)(F)F)cc3Cl)ccc2-c2nc(-c3c(F)cncc3Cl)[nH]c21 | – | 73.9 | – | – |
| Cc1cnc(C#Cc2ccc3c(c2)OC(C)(C)c2[nH]c(-c4c(F)cccc4Cl)nc2-3)s1 | – | 465 | – | – |
| CC1(C)Oc2cc(C#Cc3cc(Cl)ccc3Cl)ccc2-c2nc(-c3c(C#N)cccc3C#N)[nH]c21 | 2320 | 12.7 | – | – |
| CC1(C)Oc2cc(C#Cc3cccc(C(F)(F)F)c3)ccc2-c2nc(-c3c(F)cccc3Cl)[nH]c21 | – | 29.3 | – | – |
| CC1(C)Oc2cc(C#Cc3cccc(Cl)c3)ccc2-c2nc(-c3c(F)cccc3Cl)[nH]c21 | – | 39.2 | – | – |
| CC1(C)Oc2cc(C#Cc3cc(F)ccc3C(F)(F)F)ccc2-c2[nH]c(-c3c(F)cccc3Cl)nc21 | 706 | 21 | – | – |
| CC1(C)Oc2cc(-c3nc(C4CC4)no3)ccc2-c2[nH]c(-c3c(F)cccc3Cl)nc21 | – | – | 89 | 98.6 |
